# Hits are enriched below; roughly 9.8% of the tested compounds scored in any of these assays.
# Calpain2 inh: calpain II (pig) inhibition. AID 1236. inhibition, % at 16 µM. purified calpain II, fluorogenic peptide substrate, 30 min. 0.37% of 220,000 active;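 active means inhibition above about 50%, limit read from the data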
# Rad51 HR inh: Rad51 (human) homologous recombination inhibition; Q06609; hRad51 DNA strand exchange, fluorescence dequenching; inhibition, % at 10 µM; 0.085% of 200,000 active; AID 1385;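 active means inhibition above 40% at the single screening dose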;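 further: 0% = DMSO control wells and 100% = blanks with heterologous ssDNA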
# Target sequence (Q06609 whole entry, looked up): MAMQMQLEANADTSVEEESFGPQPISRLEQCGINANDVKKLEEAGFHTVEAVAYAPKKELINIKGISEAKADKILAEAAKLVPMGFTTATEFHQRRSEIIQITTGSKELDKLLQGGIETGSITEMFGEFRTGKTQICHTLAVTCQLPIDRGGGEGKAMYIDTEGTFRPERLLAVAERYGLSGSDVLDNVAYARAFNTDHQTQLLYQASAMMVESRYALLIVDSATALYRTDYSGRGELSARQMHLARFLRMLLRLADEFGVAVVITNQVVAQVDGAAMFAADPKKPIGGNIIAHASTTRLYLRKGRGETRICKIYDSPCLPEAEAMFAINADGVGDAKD
#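 Assay system: Human Rad51 nucleoprotein filaments preassembled on unlabelled ssDNA | Reagent: Donor/quencher-labelled 47-bp dsDNA substrate | Doses: One concentration, 10 µM final | Times: 37 °C 15-min filament assembly, 30-min compound preincubation, 15-min exchange | Technique: Fluorescein emission 520 nm, excitation 485 nm | Benchmarks: Plate control and blank wells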
# PMI activator: increases human mannose-6-phosphate isomerase activity; P34949; purified human PMI, coupled resazurin fluorescence, 20 min; active compounds read high; 1 = vehicle control, 0 substrate-free wells; activation factor at 20 µM; 0.005% of 190,000 active; AID 1214;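 active means activation factor of 2 or more at 20 µM, relative to plate controls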
# PMI act hi M6P: activators of human phosphomannose isomerase at near-saturating mannose 6-phosphate. P34949. coupled PMI enzyme assay, resazurin fluorescence, 20 min; active compounds read high; 1 = untreated enzyme, 0 = substrate-free blank. activation factor at 20 µM. 0.34% of 190,000 active. AID 1216;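 active means activation factor of 2 or more at 20 µM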
#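 Test system: human phosphomannose isomerase with PGI, G6PDH, diaphorase coupling enzymes; amount: 15 ng/mL PMI; incubation: enzyme reaction with compound 20 min at room temperature; technique: resorufin fluorescence (Ex 544/Em 590 nm) from resazurin via diaphorase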
# WT yeast gro inh: growth inhibition of WT yeast, mitochondrial fusion screen; mitochondrial fusion phenotypic screen, WT strain; inhibition, % at 10 µM; AID 1362; 2.1% of 190,000 active; in the data active means inhibition above about 58%; tested in S. cerevisiae
# Lmaj promast: reduces viability of Leishmania major promastigotes; resazurin fluorescence viability; inhibition, % at 10 µM; 9% of 200,000 active; AID 1063; in the data active means inhibition above about 50%;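 further: promastigotes grown with compound for 44 hours at 28 °C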
# Numbers without * were called inactive; i = inactive; nt = no result shown.
SMILES,Calpain2 inh,Rad51 HR inh,PMI activator,PMI act hi M6P,WT yeast gro inh,Lmaj promast
Cc1cc(C)c(C#N)c(SCC(=O)C2CC2)n1,-28,nt,nt,nt,nt,nt
COc1ccc(Cl)cc1-c1nc(-c2ccc(NC(=O)c3cccs3)cc2)no1,-66,-2,1,1,0,65*
S=c1[nH]nc(-c2cc3ccccc3o2)n1Cc1ccccc1,i,6,0.9,0.9,65*,-1
COc1ccc(-c2c[n+]3c(n2-c2ccc(C)cc2)CCCCC3)cc1,-23,-5,nt,nt,nt,nt
COc1ccc([N+](=O)[O-])cc1NC(=O)C(C)OC(=O)c1cccnc1 (centres undefined),39,-5,1,0.9,14,-2
COC(=O)[C@H](Cc1ccccc1)NC(=O)NCCC1=CCCCC1,16,2,1,1,-3,9
CC(=O)N1CCc2cc(S(=O)(=O)NC(CC(C)C)C(=O)N3CCc4ccccc4C3)ccc21 (centres undefined),-15,1,1,1,-14,73*
CN1CCN(/N=C/c2c3ccccc3c(Cl)c3ccccc23)CC1,-18,11,1,0.9,96,66*
CC1CN(c2ccc([N+](=O)[O-])c(NCCOc3ccccc3)c2)CCN1 (centres undefined),14,2,0.9,0.8,7,100*
CCC(C)NCC(O)COCc1ccc(Cl)cc1 (centres undefined),16,-16,0.9,1,-12,60*
Cc1sc2nc(CSc3ccccc3)nc(NCCN(C)C)c2c1C,-9,-5,1,1,15,92*
N#CC(C#N)=c1ccc2c(c1)N1C3=C(CCCC3)CC3CCCCC31N=2 (centres undefined),-103,-29,0.8,0.8,73*,99*
CCN1CCc2c(sc(NC(=O)c3ccc(S(=O)(=O)N4CCOCC4)cc3)c2C(N)=O)C1,13,0,0.8,0.9,19,1
Cc1cc(C)c2nc(/N=C(\N)NC(=O)Nc3ccccc3)nc(C)c2c1,-78,-2,0.9,0.9,58*,100*
O=c1cc(CNc2ccc(Br)cc2)nc2sccn12,9,-2,1,1,-16,71*
c1ccc(-c2cn(-c3ccccc3)c3[n+]2CCCS3)cc1,-2,2,nt,nt,nt,nt
Cc1ncsc1C(=O)N1N=C2/C(=C/c3ccccc3)CCCC2C1c1ccccc1 (centres undefined),-77,nt,0.9,0.9,71*,99*
COC(=O)NNC(=O)Cc1cccc2ccccc12,2,11,1.1,1.1,-13,-6
Cc1cc(C)c(C(=O)CSc2n[nH]c(-c3ccncc3)n2)c(C)c1,18,1,1,0.9,7,97*
COc1ccc(OCC(O)CNC(=O)Nc2cc(F)ccc2C)cc1 (centres undefined),5,17,nt,nt,nt,nt
O=S(=O)(NC1c2cccc3cccc(c23)C1N1CCN(CCO)CC1)c1ccccc1 (centres undefined),-27,-12,1,1,nt,71*
NNC(=O)c1ccc2ccccc2n1,-33,3,1.2,1,-1,-6
O=C(N/N=C/c1cc(Br)ccc1O)Nc1ccccc1,-49,3,1.1,1.2,32,12
COc1cc(/C=C2/CCc3ccccc3C2=O)cc(OC)c1OC,-20,1,0.7,0.8,6,55*
O=[N+]([O-])c1cccc(/C=N\N=C2c3ccccc3-c3ccccc32)c1O,61*,9,1,1,11,74*
SMILES,Calpain2 inh,Rad51 HR inh,PMI activator,PMI act hi M6P,WT yeast gro inh,Lmaj promast
Cn1ncc([N+](=O)[O-])c1C(=O)n1nnc2ccccc21,0,5,1.2,1.3,-16,1
Cc1cc(=S)[nH]c2ccccc12,11,nt,1.2,2.1*,-10,-6
CCN1C(=O)c2cccc3c(S(=O)(=O)NCc4cccnc4)ccc1c23,-473,-3,1,1,-1,70*
Cc1ccc(NNC(=O)c2ccno2)c(C)c1,-17,21,nt,nt,nt,nt
CCCNC(=O)COC(=O)/C(C#N)=C/c1cc(C)n(CCC)c1C,-34,3,1,1,9,-2
Cc1ccc(CSc2nc3ccccc3cc2C=O)cc1,21,9,0.8,0.9,5,96*
CCOC(=O)C(=CNc1cc(C)ccc1-n1cccc1)C(=O)OCC,3,-17,nt,nt,nt,nt
S=C(Nc1ccc(Cl)cc1)c1nc2ccccc2[nH]1,-6,0,1,1.1,55,88*
COc1cc(C(=O)OCC(=O)N2CCCC2)cc(OC)c1OC,14,5,1,1.1,10,-4
COc1ccc(NC(=S)N2CCN(c3ncccn3)CC2)c(OC)c1,-3,nt,nt,nt,nt,nt
CCOC(=O)c1ccc(NC(=O)C2CCCN(S(=O)(=O)c3ccc(F)cc3)C2)cc1 (centres undefined),4,-1,0.9,0.9,26,59*
COc1cccc(Oc2cncnc2-c2ccc(OC)cc2O)c1,15,3,1,0.9,24,93*
COc1ccccc1N1CCN(C(=O)Cn2nc3n(C)c4ccccc4n3c(=O)c2=O)CC1,-1,-2,nt,nt,-14,-5
O=C(O)/C=C/c1cn(Cc2ccccc2Cl)nc1-c1ccccc1,23,-11,nt,nt,nt,nt
S=C(c1cn(CCOc2ccccc2)c2ccccc12)N1CCCC1,14,-14,0.9,1,70*,98*
COc1ccc(-c2cc3ccccc3[nH]2)cc1,-11,-1,nt,nt,nt,nt
COC(=O)c1ccc(Oc2c(F)c(F)nc(N3CCOCC3)c2F)cc1,38,3,1,0.9,41,-1
CCCc1nc([N+](=O)[O-])c(S(=O)(=O)c2ccccc2)n1CC(C)C,-9,-37,1,1,1,95*
Cn1cccc1/C=C1\CCc2ccccc2C1=O,9,-45,0.6,0.3,60*,-2
COC(=O)c1ccc2c(c1)NC(=O)C(N1CCOCC1)S2 (centres undefined),3,8,1,1,-21,-6
O=C(NC1CCN(C(=O)N2c3ccccc3Sc3ccccc32)CC1)c1ccccc1Cl,-95,-4,0.8,0.8,4,95*
COc1ccc(CC(=O)NNS(=O)(=O)c2ccc(F)cc2)cc1OC,-10,0,1,1,-11,16
Cc1cc(C)nc(S/C=C/C(=O)c2ccc(F)cc2)n1,26,-10,nt,nt,nt,nt
O=c1ccc(Cl)n[nH]1,-7,-3,nt,nt,nt,nt
O=C(CN1C(=O)/C(=C\c2cccc(F)c2)Oc2ccccc21)N1CCN(c2ccccn2)CC1,-464,2,0.9,1.1,-15,50*
O=C(C1COc2ccccc2O1)N1CCN(Cc2ccc3c(c2)OCO3)CC1 (centres undefined),8,2,1.1,1,21,89*
